Sampled rows, rich in hits. Any-hit rate of the full collection: about 2.4%.
GASC-1 inh – human JMJD2C demethylase inhibition; 330,000 tested, 0.069% active; Q9H3R0; GST-JMJD2C(1-420) H3K9me3 demethylation, DELFIA europium; inhibition, % at 2.35 µM;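 active = more than half of a compound's replicate wells show inhibition beyond 50%, single wells judged on their own value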;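 note: signal counts dimethyl H3K9 product captured on neutravidin plate; 0% = median of DMSO wells and 100% = 0.3 times that DMSO median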
HTRA1 inhibitor – blocks human HTRA1 serine peptidase | inhibition, % at 5.96 µM | AID 504803 | 340,000 tested, 0.5% active | recombinant HTRA1, FP-rhodamine activity-based probe, fluorescence polarization; in the data active = inhibition above about 36%;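 note: 0% = enzyme with DMSO and 100% = wells lacking enzyme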
Target sequence (Q92743 whole entry, looked up): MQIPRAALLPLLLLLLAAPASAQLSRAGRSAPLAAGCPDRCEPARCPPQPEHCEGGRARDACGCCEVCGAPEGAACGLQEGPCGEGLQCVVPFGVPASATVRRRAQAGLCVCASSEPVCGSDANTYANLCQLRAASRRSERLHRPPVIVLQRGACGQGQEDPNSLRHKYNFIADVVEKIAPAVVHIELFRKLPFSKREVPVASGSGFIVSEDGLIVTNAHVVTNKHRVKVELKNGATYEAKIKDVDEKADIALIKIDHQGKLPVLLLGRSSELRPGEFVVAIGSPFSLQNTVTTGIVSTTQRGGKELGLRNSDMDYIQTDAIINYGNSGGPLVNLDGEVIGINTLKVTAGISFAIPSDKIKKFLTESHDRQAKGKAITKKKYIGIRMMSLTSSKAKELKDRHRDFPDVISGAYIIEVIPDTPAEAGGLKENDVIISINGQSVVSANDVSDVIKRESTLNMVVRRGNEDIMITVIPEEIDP
SIAE inh – human SIAE inhibition, primary screen; Q9HAT2; SIAE FP-Rh probe binding, fluorescence polarization; AID 1053197; 370,000 tested, 0.69% active; inhibition, % at 9.66 µM;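 active = inhibition above a cutoff: mean of compounds within the control limits plus 3 SD of those, cut at about 17% in these data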;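 note: 0% = plate median of compound wells and 100% = probe without SIAE protein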
ABHD4 inh – ABHD4 (mouse) inhibition, primary FP screen; Q8VD66; purified mABHD4, FP-Rh probe fluorescence polarization; inhibition, % at 8.92 µM; 370,000 tested, 0.54% active; AID 720543;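 active = inhibition exceeding the mean over every tested compound plus 3 SD, cut at about 30% in these data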;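 note: 0% = plate median of compound wells and 100% = S159A mutant with DMSO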
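Test system: mouse ABHD4 enzyme, wild type. Reagent: FP-Rh fluorescent activity-based probe, added after compound pre-incubation. Timing: pre-incubation 45 min, probe exposure 60 min, at 25 °C. Technique: FP readout, ex 525 nm / em 598 nm. Benchmarks: high control S159A mutant with DMSO, low control median of compound wells.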
PRMT1 FP inh – inhibitors of human PRMT1. AID 652257. Q99873. inhibition, % at 2.79 µM. recombinant PRMT1, activity-based probe fluorescence polarization. 370,000 tested, 1.3% active;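 active = inhibition above about 21% made by adding two undisclosed values, limit read from the data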
PRMT1 inh conf – PRMT1 (human) inhibition, FP confirmation; shares compounds with PRMT1 FP inh; recombinant His-PRMT1, activity-based probe fluorescence polarization; inhibition, % at 2.79 µM; 3,300 tested, 42% active;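 active = mean inhibition across replicates above the hit cutoff derived for the earlier primary screen, cut at about 22% in these data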
Active calls of the source: *; / = no result given.

SMILES	GASC-1 inh	HTRA1 inhibitor	SIAE inh	ABHD4 inh	PRMT1 FP inh	PRMT1 inh conf
CCCCCC(=O)N(O)C1CC(=O)N(c2ccccc2)C1=O (stereo not drawn)	2.3	-6.6	3.1	-0.2	83.6*	85.3*
Cc1cc(C)c(NC(=S)NCC2CCN(C(C)c3ccccc3)C2)c(C)c1 (stereo not drawn)	-1.7	-2.1	7.3	-4.7	41.7*	72.4*
COc1ccccc1NS(=O)(=O)c1cc(NC(=S)NCCN2CCOCC2)ccc1N1CCOCC1	-1.8	2.8	-0.3	-2.8	35.6*	57.2*
CC1(C)C2CCC(CN=C(N)CSS(=O)(=O)O)C1C2 (stereo not drawn)	/	0.7	1.3	-11.6	88.3*	68.7*
CN(Cc1ccccc1)C(=O)OCc1cn(Cc2ccccc2C(F)(F)F)nn1	/	/	1.0	2.7	-6.9	/
Cc1ccc(/C=C/C(=O)Nc2cccc3ncccc23)o1	9.4	1.6	2.6	13.1	69.0*	28.2*
COc1ccccc1OCCSc1nc2ccccc2n1CC(=O)O	/	5.4	2.3	-1.2	3.7	/
CCOC(=O)CSc1nnc(NCC(=O)OC)c(=O)[nH]1	-2.2	0.8	-1.3	0.7	56.1*	54.3*
COc1ccc2oc(C(=O)Nc3ccc(S(=O)(=O)N(C)C4CCN(C)CC4)cc3)c(C)c2c1	-6.4	-18.6	-2.5	2.8	-0.8	/
Cc1ccccc1NC(=O)CC1SC(=NC2CCCCC2)NC1=O (stereo not drawn)	12.1	4.3	0.3	-2.2	32.2*	2.7
Oc1ccccc1C=Nn1c(-c2ccccc2F)n[nH]c1=S	/	/	1.3	2.1	13.0	/
COc1ccc(CN2C(=O)[C@@](O)(c3cccn3C)c3cc(Br)ccc32)cc1	/	/	-2.1	-10.4	-0.1	/
CCn1cc(C(=O)N2CCn3c(nc4ccccc43)C2)c(=O)c2ccc(C)nc21	-1.4	6.7	-3.6	4.3	30.9*	3.3
O=C(C(=O)N1CCN(c2ccncc2)CC1)c1cccc(Br)c1	/	/	-3.3	17.8	-9.2	/
Cc1ccccc1NC(=O)Cc1nc(COC(=O)CC(C)c2ccccc2)cs1 (stereo not drawn)	/	-0.2	-6.6	11.5	5.8	/
NS(=O)(=O)c1ccc(CCNC2CC(=O)N(CCc3ccccc3)C2=O)cc1 (stereo not drawn)	-2.1	11.7	2.9	9.1	33.7*	-2.5
COc1cc(/C=N/n2cc(-c3ccccc3)[nH]c2=S)cc(OC)c1O	0.7	11.4	-2.3	12.5	47.3*	27.0*
COc1ccc2sc(C)[n+](C)c2c1	-6.2	-6.5	-1.2	5.3	60.2*	30.2*
COc1ccc(S[C@]2(C(=O)N3CCCC3)CC(=O)N(c3ccccc3OC)[C@@H]2c2ccc(OC)cc2)cc1	/	/	1.8	1.1	1.1	/
CN(C)c1ccc(C=c2c3ccccc3n3c2cc(-c2ccccc2)[n+]3C)cc1	/	-31.7	-110.1	-177.7	0.4	/
O=C(N/N=C/c1ccc(Cl)cc1Cl)c1ccncc1	-6.9	0.5	-8.1	-2.0	1.2	/
O=C1CC(Sc2nnnn2-c2ccccc2)C(=O)N1c1cccc(Cl)c1 (stereo not drawn)	23.1	-2.0	-4.0	1.7	74.1*	79.2*
Cc1ccc(S(=O)(=O)NN2C(=O)/C(=C/c3cccnc3)SC2=S)cc1	17.6	-3.7	6.3	6.0	30.5*	12.8
CCOC(=O)c1cc2c(ccn2C)n1Cc1ccc(Cl)cc1	-4.9	-12.6	6.6	-3.0	-2.7	/
O=C(OC12CCCN(C1)/C(=C/c1ccncc1)C2)C1CCCCC1 (stereo not drawn)	/	/	1.6	4.3	-2.4	/
SMILES	GASC-1 inh	HTRA1 inhibitor	SIAE inh	ABHD4 inh	PRMT1 FP inh	PRMT1 inh conf
O=C1C=CC(=O)N1c1ccc2c(c1)C(NC(=O)C(F)(F)F)c1ccccc1-2 (stereo not drawn)	/	-27.9	-18.4	-0.9	91.2*	86.5*
Cn1cnc([N+](=O)[O-])c1Sc1ncn[nH]1	9.6	4.2	2.2	5.5	-2.7	/
CCOC(=O)[C@]12CCCC3=C1N(CCC3)C(=O)[C@@H](CC(=O)N1CCCCC1)C2	/	/	-4.4	-3.0	-1.7	/
c1cn2cc(-c3ccc4c(c3)OCO4)nc2s1	-3.1	-1.4	4.6	-3.3	34.6*	46.4*
CN(C)c1ccc(C(C(=O)NC2CCCCC2)N(Cc2ccco2)C(=O)c2snc(C(N)=O)c2N)cc1 (stereo not drawn)	-24.4	0.0	-2.6	1.8	3.1	/
C=CCn1c(SCC(=O)OC(C)C)nnc1-c1ccc(C)cc1	/	/	3.3	2.1	39.8*	-2.8
COc1ccc(C(=S)N2CCN(C)CC2)cc1	3.8	-5.3	-0.9	-0.3	29.9*	8.3
O=S1(=O)c2ccc(N3CCC[C@H]3CO)cc2O[C@H]2CCN1C2	/	/	-2.7	-0.7	2.9	/
C=CC[C@@H]1NN2C(=O)[C@@H](CCc3ccccc3)[C@@H]3c4ccccc4C=NN3[C@@H]2c2ccccc21	/	/	-5.6	3.0	-1.3	/
CC1CCCC=CC2CC(OC(=O)CN(C)C)CC2C(O)C=CC(=O)O1 (stereo not drawn)	/	-2.7	-4.3	-17.7	7.3	/
O=C(CN1CCN(c2ccc(F)cc2)CC1)Nc1ccc2c(c1)OCCO2	-2.1	-3.4	2.5	1.4	1.0	/
CCOC1=C2[C@@H](CN(S(=O)(=O)c3ccccc3C)[C@H]2c2ccc(Cl)cc2)[C@H]2C(=O)NC(=O)[C@H]2C1	/	/	3.0	3.3	-3.9	/
COc1ccccc1OCC(=O)Nc1nnc(-c2ccco2)s1	-21.8	-0.5	3.3	8.8	73.0*	2.4
Cc1ccc(NS(=O)(=O)c2cc([N+](=O)[O-])ccc2NNC(=S)Nc2cccc(Cl)c2)c(C)c1	22.8	19.4	/	/	/	/
NC(=S)NN=C1CSSC1	/	1.9	/	/	/	/
CCOc1ccc(-n2ccnc(SCC(=O)Nc3cccc(OC)c3)c2=O)cc1	-21.0	-8.6	11.7	-0.3	39.1*	41.7*
CCOC(=O)C1=CCN(S(=O)(=O)c2ccc(Cl)cc2)C1c1ccc(C)cc1 (stereo not drawn)	/	/	8.0	-4.8	1.6	/
Oc1ccc(/C=N/n2cc(-c3ccccc3)[nH]c2=S)cc1	2.0	-1.0	-5.0	-8.4	44.2*	23.5*
O=C(CCNc1ccc(F)cc1)c1cccc([N+](=O)[O-])c1	0.8	1.8	5.8	6.0	31.6*	39.4*
Cc1cc(C)c(Nc2n[nH]c(=S)s2)cc1C	/	5.6	9.2	7.9	46.8*	22.5*
COc1ccccc1N1CCN(Cc2ccc(OC)c(OC)c2OC)CC1	9.9	1.7	11.5	0.8	-1.5	/
O=C(NC(=S)Nc1cccc2cc(O)ccc12)c1ccco1	-6.8	-4.1	6.0	-4.3	-0.5	/
N#C/C(=C\c1ccc(O)c(O)c1)C(=O)c1ccc(O)c(O)c1	/	33.9	11.4	23.9	35.2*	18.7
O=C(CCNc1ccccc1)c1cccc([N+](=O)[O-])c1	2.3	3.7	4.3	5.8	36.5*	30.4*

Assay outcomes: PubChem, several laboratories
